According to ChEMBL document CHEMBL1157170, “Novel 5-azaindolocarbazoles as cytotoxic agents and Chk1 inhibitors” (Bioorg Med Chem, 2008):
Active and inactive are the calls of the source. No cut-off for these calls is given here.

Legend:
L1210 [1] = assay: Antiproliferative activity against mouse L1210 cells after 48 hrs by microculture tetrazolium assay; assay type: functional, cell-based; settings: L1210, 48 h
Procedure, shortened: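 L1210 cells grown in RPMI 1640 with 10% fetal calf serum, 2 mM L-glutamine, penicillin/streptomycin and 10 mM Hepes (pH 7.4). Exposed for 48 h (four doubling times) to nine serial dilutions, each in triplicate. Read-out was microculture tetrazolium assay. IC50 is the concentration that cut optical density by 50% versus untreated controls.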

[2] = molecular target: T1, Serine/threonine-protein kinase Chk1 (Homo sapiens) (UniProt O14757); assay: Inhibition of human Chk1 expressed in sf9-baculovirus system at 10 uM
T1 sequence (whole entry): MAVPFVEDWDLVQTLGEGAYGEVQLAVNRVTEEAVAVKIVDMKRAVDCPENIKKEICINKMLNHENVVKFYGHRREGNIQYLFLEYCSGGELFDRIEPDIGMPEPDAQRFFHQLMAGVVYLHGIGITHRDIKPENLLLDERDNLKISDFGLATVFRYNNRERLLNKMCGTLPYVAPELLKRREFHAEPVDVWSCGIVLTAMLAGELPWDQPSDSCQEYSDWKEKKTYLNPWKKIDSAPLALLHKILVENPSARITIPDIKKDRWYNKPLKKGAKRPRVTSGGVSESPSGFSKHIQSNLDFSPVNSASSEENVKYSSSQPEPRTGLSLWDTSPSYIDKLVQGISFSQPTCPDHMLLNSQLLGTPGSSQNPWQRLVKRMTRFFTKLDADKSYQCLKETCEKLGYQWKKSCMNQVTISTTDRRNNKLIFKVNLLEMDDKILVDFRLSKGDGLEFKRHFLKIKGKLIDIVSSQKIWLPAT

HT-29 = assay: Antiproliferative activity against human HT29 cells after 96 hrs by microculture tetrazolium assay; settings: HT-29, 96 h
[3] = molecular target: T2, Serine/threonine-protein kinase Chk1 (Homo sapiens, UniProt O14757); assay: Inhibition of human Chk1 expressed in sf9-baculovirus system
T2 sequence (O14757 whole entry): T1 sequence (whole entry)
Procedure, shortened: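 Kinase was GST-tagged Chk1 purified from extracts of Sf9 cells infected with a GST-Chk1 baculovirus. Assay format followed a published method.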

L1210 [4] = assay: Toxicity against mouse L1210 cells at 20 uM; assay type: functional, cell-based
L1210 [5] = assay: Cell cycle arrest in mouse L1210 cells by accumulation at G1 phase at 1 uM after 21 hrs by flow cytometry; assay type: functional
Procedure, shortened: (§1)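 L1210 cells at 2.5 × 10⁵ cells/mL incubated 21 h with various compound concentrations. Fixed in 70% ethanol, washed, then stained 30 min in D-PBS containing RNAse and propidium iodide. DNA content analysed by flow cytometry.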

L1210 [6] = assay: Cell cycle arrest in mouse L1210 cells by accumulation at G2M phase at 5 uM after 21 hrs by flow cytometry; assay type: functional; procedure, shortened: as §1
L1210 [7] = assay: Cell cycle arrest in mouse L1210 cells by accumulation at G2M phase at 1 uM after 21 hrs by flow cytometry; assay type: functional; procedure, shortened: as §1

SMILES	IC50 (L1210 [1]) [µM]	inhibition [2] [%]	IC50 (HT-29) [µM]	IC50 [3] [µM]	Activity (L1210 [4])	Activity (L1210 [5]) [%]	Activity (L1210 [6]) [%]	Activity (L1210 [7]) [%]
CN(C)CCN1C(=O)c2c(c3c4cc(O)ccc4[nH]c3c3[nH]c4ccncc4c23)C1=O	2.6	48.9	50.9	–	–	–	–	–
CN1C(=O)c2c(c3c4cnccc4[nH]c3c3[nH]c4cc(O)ccc4c23)C1=O	2.7	66.6	16.2	5	Active	–	–	–
CN(C)CCN1C(=O)c2c(c3c4cnccc4[nH]c3c3[nH]c4cc(OCc5ccccc5)ccc4c23)C1=O	1.4	32.7	2.9	–	–	–	–	–
CN1C(=O)c2c(c3c4ccccc4n([C@@H]4O[C@H](CO)[C@@H](O)[C@H](O)[C@H]4O)c3c3[nH]c4cc[n+](Cc5ccccc5)cc4c23)C1=O	12.8	51.4	63.7	–	–	–	–	–
CN(C)CCN1C(=O)c2c(c3c4cc5c(cc4[nH]c3c3[nH]c4ccncc4c23)OCO5)C1=O	0.195	6.7	1.76	–	–	–	–	62
O=C1NC(=O)c2c1c1c3ccc(O)cc3[nH]c1c1[nH]c3ccncc3c21	3.3	98.7	> 100	0.014	–	–	–	–
O=C1NC(=O)c2c1c1c3cnccc3[nH]c1c1[nH]c3ccc(OCc4ccccc4)cc3c21	1.5	90.6	7.6	1.32	–	–	–	–

Now from value to compound, other results behind:

IC50 (L1210 [1]) [µM]	inhibition [2] [%]	IC50 (HT-29) [µM]	IC50 [3] [µM]	SMILES	Activity (L1210 [4])	Activity (L1210 [5]) [%]	Activity (L1210 [6]) [%]	Activity (L1210 [7]) [%]
> 100	49	–	–	CN1C(=O)c2c(c3c4ccccc4n([C@@H]4O[C@H](COCc5ccccc5)[C@@H](OCc5ccccc5)[C@H](OCc5ccccc5)[C@H]4OCc4ccccc4)c3c3[nH]c4ccncc4c23)C1=O	–	–	–	–
16.3	17.6	19.5	–	CN(C)CCN1C(=O)c2c(c3c4cc(OCc5ccccc5)ccc4[nH]c3c3[nH]c4ccncc4c23)C1=O	–	–	–	–
0.6	98.6	1.5	5	O=C1NC(=O)c2c1c1c3ccccc3[nH]c1c1[nH]c3ccncc3c21	–	60	–	–
80.7	99.1	> 100	0.027	O=C1NC(=O)c2c1c1c3cnccc3[nH]c1c1[nH]c3ccc(O)cc3c21	–	–	–	–
1.1	95.9	32.4	0.072	O=C1NC(=O)c2c1c1c3ccc(OCc4ccccc4)cc3[nH]c1c1[nH]c3ccncc3c21	–	–	43	–
0.6	27	2	–	CN1C(=O)c2c(c3c4cnccc4[nH]c3c3[nH]c4cc(OCc5ccccc5)ccc4c23)C1=O	–	–	–	–
11.9	38.5	> 100	–	CN1C(=O)c2c(c3c4cc(O)ccc4[nH]c3c3[nH]c4ccncc4c23)C1=O	–	–	–	–
14.3	46.5	> 100	–	CC(=O)OC[C@H]1O[C@@H](n2c3ccccc3c3c4c(c5c6c[n+](Cc7ccccc7)ccc6[nH]c5c32)C(=O)N(C)C4=O)[C@H](OC(C)=O)[C@@H](OC(C)=O)[C@@H]1OC(C)=O	–	–	–	–
0.495	26.7	3.35	–	CN1C(=O)c2c(c3c4cc5c(cc4[nH]c3c3[nH]c4ccncc4c23)OCO5)C1=O	–	–	–	–
0.47	49.4	3.8	–	CN(C)CCN1C(=O)c2c(c3c4cnccc4[nH]c3c3[nH]c4ccccc4c23)C1=O	–	–	–	–
